Compound activity as filed in PubChem.
Most compounds without a hit are left out; they make up all but 5.1% or so of the library.
STAT1 activator = STAT1 signaling activators, primary screen, cell-based, HTS, luciferase reporter | 200,000 compounds, 2.6% hits | AID 932, 2007 | activation (% of control), % at 5.5 µM | NIH 3T3 STAT1-luciferase reporter, IFN-gamma, luminescence; 100% = IFN-gamma alone, no compound;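 active = activation above the screen-wide mean activation plus 3 SD, cut at about 130% in these data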;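 also: raw ratio to IFN-gamma control signal so 100% means no change and 0% no light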
STAT3 activator = IL-6 driven STAT3 reporter potentiators, primary screen, U3A cells, luciferase, luminescence, MLSCN library | IL-6 STAT3-luciferase reporter; 100% = signal with IL-6 EC80 alone | AID 871, 2007 | activation (% of control), % at 5.6 µM | 190,000 compounds, 0.91% hits;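 active = activation above the screen-wide mean of compound activation plus 3 SD, cut at about 130% in these data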;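 also: 0% = background luminescence of wells with medium and substrate only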
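Material: STAT3-luciferase reporter U3A cells. Controls: IL-6-treated wells, 100% activation. Read-out: % activation versus median of IL-6-stimulated wells. Probe or stimulus: IL-6 stimulus at 33 ng/mL final. Timing: compound 1 h, then IL-6 6 h at 37 °C. Signal: reporter luminescence signal.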
STAT1 inh = STAT1 signaling inhibitors, primary screen, cell-based, HTS, luciferase reporter | NIH 3T3 STAT1-luciferase reporter, IFN-gamma, luminescence | inhibition, % at 5.5 µM | 200,000 compounds, 0.35% hits | AID 920, 2007;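 active = inhibition above a set limit, the mean inhibition across all tested compounds plus 3 SD, cut at about 34% in these data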;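 also: 0% = IFN-gamma with DMSO and 100% = IFN-gamma with 300 µM nifuroxazide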
APP 5'UTR act = activators of APP 5'UTR luciferase reporter, primary screen, SH-SY5Y cells. 190,000 compounds, 1% hits. AID 1276, 2008. activation, % at 2 µM. SH-SY5Y APP 5'UTR luciferase reporter, luminescence; zero percent = DMSO vehicle wells;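 active = activation above a set limit, based on mean plus 3 SD of controls, cut at about 140% in these data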
NF-kB neuron act = activators of NF-kB expression in neurons, primary screen, cell-based, HTS. human neuronal cells, NF-kB reporter expression; active compounds read high. fold change at 12.5 µM. 190,000 compounds, 1.6% hits; in the data active = fold change above about 3.3
STAT3 blocker = IL-6 driven STAT3 reporter inhibitors, primary screen, U3A cells, luciferase, luminescence, MLSCN library. IL-6 STAT3-luciferase reporter; host cell line lacks STAT1. AID 862, 2007. 190,000 compounds, 0.89% hits. inhibition, % at 5.5 µM;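 active = inhibition above the mean inhibition across all screened compounds plus 3 SD, cut at about 44% in these data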;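 also: 0% = DMSO only wells and 100% = 100 µM nifuroxazide control wells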
Starred values were filed as active, the others as inactive; . = no result given.

SMILES	STAT1 activator	STAT3 activator	STAT1 inh	APP 5'UTR act	NF-kB neuron act	STAT3 blocker
Brc1ccc2c(c1)OCCOCCOCCOCCOCCOCCO2	97.4	98.8	3.0	-3.5	1.1	1.6
O=C(CSc1nnnn1-c1ccccc1)Nc1nsc(-c2ccccc2)n1	97.7	103.0	2.5	6.1	7.91*	2.6
CC(=O)Nc1ccc(N/C=C/C(=O)c2ccc(C)o2)cc1	143.3*	97.9	-41.7	24.8	1.29	3.9
O=c1[nH]c(/C(Cl)=C/c2cccc(F)c2)nc2cc(C(F)(F)F)ccc12	98.0	98.8	2.8	24.0	1.67	2.1
CCC(=O)N1c2ccccc2NC2=C(C(=O)CC(c3ccco3)C2)C1c1ccco1 (stereo not given)	95.4	109.6	6.3	5.0	1.15	-7.1
O=C1c2ccccc2C(=O)C12OC2c1ccc(Cl)cc1Cl (stereo not given)	100.5	100.5	-0.6	-24.8	4.06*	0.2
Cc1csc(=Nc2ccccc2)n1C	103.9	101.7	-3.6	2.3	1.59	0.4
NCc1ccccc1COc1ccccc1	97.8	103.2	2.5	11.2	1	1.1
Nc1[nH]c(N=NC(=O)c2ccc(Cl)cc2)c2ccccc12	117.1	106.5	-18.8	17.3	1.34	-13.1
O=C(NCc1cccnc1)NC1(C(F)(F)F)Oc2ccccc2O1	102.9	97.1	-3.1	-15.4	3.47*	6.0
Cc1ccc(C2=C/C(=C/c3cccs3)C(=O)O2)cc1	114.1	105.0	-15.8	-2.1	0.9	-7.2
O=c1c2c(nc3cc(-c4cccc(Cl)c4)[nH]n13)CCC2	135.0*	98.1	-38.9	143.1*	5.44*	5.8
O=[N+]([O-])c1cccnc1N1CCN(c2ccc(F)cc2)CC1	99.8	86.5	-1.3	4.9	1.29	17.5
O=C(Nc1nnc(-c2ccco2)s1)C1CC1	125.4	91.7	-27.8	16.0	1.99	12.0
COc1cc(NC(=O)c2cc(CC(C)C)on2)c(OC)cc1Cl	104.9	135.6*	-4.3	-11.8	0.99	-43.4
COc1ccc(S(=O)(=O)N2CCN(c3ccccc3)CC2)cc1	94.1	101.9	4.5	-7.2	1.05	0.1
COc1ccccc1CNC(=O)C(=O)NCC(c1ccco1)N1CCOCC1 (stereo not given)	89.8	95.6	9.4	-5.3	1.05	14.9
N#Cc1ccccc1NC(=O)CNc1ccccc1N1CCCCC1	94.5	135.3*	5.9	-1.9	0.82	-42.1
Cc1ccn2cc(-c3cccc(NC(=O)C(C)C)c3)nc2c1	131.7*	87.8	-35.9	40.7	2.26	20.0
Cc1ccc(-n2c(C)cc(C(=O)COC(=O)c3c(C)noc3C)c2C)cc1	129.3*	89.3	-31.6	72.3	3.47*	16.2
COc1ccc(NC(=O)C2=Cc3cccc(OC)c3OC2)cc1	115.9	95.1	-17.0	77.7	1.7	14.4
O=C(Nc1ccccc1)N1CCC(c2ccccc2)C1 (stereo not given)	138.0*	90.5	-41.5	77.8	3.06	12.9
O=C(Nc1nccs1)c1cc2c(s1)-c1ccccc1OC2	146.3*	95.9	-51.2	96.0	2.33	13.5
Cc1cc(/C=C\c2ccccc2)nc2ccccc12	143.0*	129.7	-48.8	130.1	1.27	-32.4
O=C1N/C(=C/c2ccc(N3CCCC3)cc2)C(=O)N1c1ccccc1	130.7*	103.5	-34.4	38.8	1.63	-1.8
SMILES	STAT1 activator	STAT3 activator	STAT1 inh	APP 5'UTR act	NF-kB neuron act	STAT3 blocker
c1ccc2oc(SCc3nc4ccccc4s3)nc2c1	138.6*	138.1*	-42.1	121.6	3.06	-41.3
COC(=O)c1ccc(N=Nc2ccccc2)cc1	132.0*	91.2	-35.1	39.1	3.28	13.0
CC(C)(C)c1nn2cnnc2n(/N=C/c2ccc(O)cc2)c1=O	100.9	96.7	-1.0	-12.2	1.05	7.3
Cc1cc(NC(=O)c2ccc3c(c2)OCCO3)ccc1NC(=O)c1cc2ccccc2o1	110.7	84.2	-10.7	27.7	0.43	20.4
O=C(NC1CCCCCC1)C(=S)NCCc1ccccc1	104.7	109.3	-7.0	-21.8	1.48	-8.6
CCc1ccc(-c2ccc(SCc3ccccn3)nn2)cc1	139.5*	92.7	-45.9	44.6	1.96	14.4
COc1ccc(NS(=O)(=O)c2cccc(-c3nnc4n3CCCCC4)c2)cc1	101.8	106.5	-2.0	-6.3	1	-5.1
Cc1ccc(NC(=O)C2CCCN(c3ncccn3)C2)cc1F (stereo not given)	148.8*	112.0	-53.2	88.5	3.54*	-11.2
COCC(=O)n1nc(-c2ccccc2)nc1NCc1ccc(N(C)C)cc1	142.3*	111.9	-49.9	51.9	2.15	-9.2
CC(C)(C)NC(=O)COC(=O)c1ccc(NC(=O)CC#N)cc1	97.4	111.2	1.6	9.5	1.05	-11.9
O=S(=O)(O)c1nnc2sc3ccccc3n12	98.8	99.7	1.3	6.7	1.39	3.2
CC(C(=O)Nc1ccc(S(N)(=O)=O)cc1)N1CCc2ccccc21 (stereo not given)	95.6	103.2	3.3	15.0	1.09	-2.6
CCc1ccc2oc(-c3ccc(OC)cc3)cc(=Nc3cccc(C(=O)O)c3)c2c1	88.4	79.3	11.5	203.9*	7.19*	27.1
CCCCNC(=O)N(C)c1nc2ccccc2s1	133.0*	114.2	-37.6	73.6	2.56	-11.7
CC(=O)c1cc(N2CCOCC2)ccc1[N+](=O)[O-]	103.5	101.2	-6.8	10.4	5.62*	3.4
CSCCC(=O)Nc1nc(-c2ccccn2)cs1	105.4	104.9	-5.9	-7.4	0.95	-0.7
C=CCn1c(C)cc(C(=O)CSc2nc3ccccc3c(=O)[nH]2)c1C	133.9*	80.7	-36.8	33.7	2	27.6
CC(C)Sc1nnc(-c2c[nH]c3ccccc23)n1C	111.5	98.9	-12.7	.	1.92	10.2
CC(C)C(=O)Nc1cccc(NC(=O)c2cc3ccccc3o2)c1	130.5*	93.6	-30.9	36.0	1.54	9.8
O=C(NC(=S)Nc1ccc2c(c1)C(=O)c1ccccc1C2=O)c1ccc(F)cc1	116.5	82.3	-18.7	89.3	3.31*	24.0
O=C(COC(=O)/C=C/c1ccc(S(=O)(=O)N2CCc3ccccc32)cc1)NC1CCS(=O)(=O)C1 (stereo not given)	104.4	109.8	-5.8	-7.4	1.01	-3.4
CC(C)c1ccc(/C=N/NC(=O)c2ccccc2Cl)cc1	139.3*	114.7	-46.0	-61.4	1.69	-11.4
